Hits are enriched below; roughly 2.5% of the tested compounds scored in any of these assays.
ABCB1 inh: human ABCB1 inhibition, ABCG2 as counter-screen; CCRF-Adr cells, JC-1 efflux, flow cytometry; inhibition, % at 6.6 µM; actives 0.067% (n = 190,000); AID 1326; in the data active means inhibition above about 40%;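 further: higher value means more JC-1 retained so stronger ABCB1 efflux block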
ABCG2 inh: human ABCG2 inhibition, ABCB1 as counter-screen; Q9UNQ0; IgMXP3 cells, JC-1 efflux, flow cytometry; inhibition, % at 6.6 µM; actives 0.1% (n = 190,000);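 active means inhibition above 80%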
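Test system: IgMXP3 (ABCG2) plus far-red-tagged CCRF-Adr (ABCB1) cells. Reagent: JC-1 dye as substrate. Timing: 10 min exposure at 25 °C with rotation, no wash. Measured by: flow cytometric JC-1 green MFI at 530 nm. Read-out: percent efflux inhibition, scaled nicardipine 100% to DMSO 0%. Control set: nicardipine and DMSO wells.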
MEKK2 WT-MEK5: raises or lowers MEK5 binding to wildtype human MEKK2 PB1 domain; Q9Y2U5; bead flow cytometry, Alexa488-MEK5 binding to MEKK2 WT; actives lie on both sides; binding response (% of control), % at 10 µM; actives 1.1% (n = 290,000); AID 1531; in the data active means binding response below about 67% or above about 130%
MEKK2mut PB1 HTS: signal of MEK5 binding to mutant human MEKK2 PB1 domain; actives 0.35% (n = 290,000); bead flow cytometry, Alexa488-MEK5 binding to MEKK2 mutant; percent response, % at 10 µM; in the data active means percent response above about 24%, passing the limit was not always enough
MEKK3 PB1 HTS: MEKK3-MEK5 PB1 interaction, increase or decrease | binding response (% of control), % at 10 µM | bead-based flow cytometry, Alexa488-MEK5 binding to MEKK3; actives lie on both sides; 0 = blocked by unlabeled MEK5, 100 = vehicle | Q99759 | actives 1.4% (n = 290,000);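 active means binding response more than 3 SD above or below the average of its plate-row segment, actives on both sides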;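 further: Alexa488 bead fluorescence after subtracting the streptavidin-only scavenger bead signal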
Efflux pump mplx: blocks antifungal efflux pumps in multiplex yeast assay; S. cerevisiae Candida pump triplex, Nile Red efflux; inhibition, % at 10 µM; actives 0.44% (n = 330,000);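 active means plate passing quality check with inhibition over a set limit, or well fluorescence over plate mean plus 4 SD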;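 further: Nile Red retained in pooled yeast measured as flow cytometry median fluorescence; higher means more Nile Red kept so more efflux inhibition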
ABCB1 single pt: confirmation of human ABCB1 transporter inhibitors, ABCG2 counter-screen. shares compounds with ABCG2 inh. CCRF-Adr cells, JC-1 efflux, flow cytometry. inhibition, % at 6.6 µM. actives 7% (n = 270);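 active means inhibition of pump activity above 50%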
ABCG2 confirm: inhibits human ABCG2 efflux, confirmed at single point. shares compounds with ABCG2 inh. IgMXP3 cells, JC-1 efflux, flow cytometry. inhibition, % at 6.6 µM. actives 6% (n = 270);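 active means inhibition above 50%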
IgMXP3 fluor: compound fluoresces at 488/530 nm in IgMXP3 cells. shares compounds with ABCG2 inh. compound autofluorescence 488/530 nm, flow; hits give high values. fluorescence at 6.6 µM. actives 30% (n = 270). AID 1480;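 active means fluorescence in ABCG2-expressing cells above the plate's control-well mean plus 3 SD, cut at about 15 in these data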
CCRF autofluor: CCRF-Adr autofluorescence flag for ABCB1 confirmation; fluorescence at 6.6 µM; AID 1483; actives 30% (n = 270); shares compounds with ABCG2 inh; CCRF-Adr cells, compound autofluorescence 488/530 nm, flow cytometry; hits give high values;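 active means fluorescence beyond the plate control mean plus 3 SD, with a fluorescence-to-maximum score over 2, cut at about 25 in these data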
Numbers stand for hits.

Screening Cc1cc(C)c(S(=O)(=O)N2CCN(S(=O)(=O)N3CCOCC3)CC2)c(C)c1 returned MEKK2 WT-MEK5 inactive, MEKK2mut PB1 HTS inactive, MEKK3 PB1 HTS inactive and Efflux pump mplx inactive.
For CCOC(=O)c1sc(Nc2nc3cc4c(cc3s2)OCO4)cc1C the results were ABCB1 inh 195.0, ABCG2 inh 175.3, MEKK2 WT-MEK5 inactive, MEKK2mut PB1 HTS inactive, MEKK3 PB1 HTS inactive, Efflux pump mplx inactive, ABCB1 single pt inactive, ABCG2 confirm inactive, IgMXP3 fluor inactive and CCRF autofluor inactive.
`O=C(NCCc1ccc(Cl)cc1)c1cccc(NC2=NC3CS(=O)(=O)CC3S2)c1` (stereo not drawn) gave MEKK2 WT-MEK5 inactive, MEKK2mut PB1 HTS inactive, MEKK3 PB1 HTS inactive and Efflux pump mplx inactive.
`COc1ccc2nc(SCc3ccccc3C)nc(C)c2c1` gave ABCB1 inh inactive, ABCG2 inh 89.7, MEKK2 WT-MEK5 inactive, MEKK2mut PB1 HTS inactive, MEKK3 PB1 HTS inactive, Efflux pump mplx inactive, ABCB1 single pt inactive, ABCG2 confirm inactive, IgMXP3 fluor 16 and CCRF autofluor inactive.
COc1ccc(NC(=O)CN2CCN(C3c4ccccc4-c4ccccc43)CC2)c(OC)c1 was read as ABCB1 inh inactive, ABCG2 inh inactive, MEKK2 WT-MEK5 inactive, MEKK2mut PB1 HTS inactive, MEKK3 PB1 HTS inactive, Efflux pump mplx inactive, ABCB1 single pt inactive, ABCG2 confirm inactive, IgMXP3 fluor inactive and CCRF autofluor inactive.
For CN(C(=O)COC(=O)c1cccc(S(=O)(=O)N(C)c2ccccc2)c1)C1CCCCC1 the results were Efflux pump mplx inactive.
COc1ccccc1Nc1nc2nonc2nc1N1CCCCC1C (stereo not drawn) was read as ABCB1 inh inactive, ABCG2 inh 87.0, MEKK2 WT-MEK5 inactive, MEKK2mut PB1 HTS inactive, MEKK3 PB1 HTS inactive, Efflux pump mplx inactive, ABCB1 single pt inactive, ABCG2 confirm inactive, IgMXP3 fluor 30.3 and CCRF autofluor inactive.
`COc1cccc(OCc2cc(C(=O)N(Cc3ccccc3)CC3CC3)no2)c1` gave MEKK2 WT-MEK5 inactive, MEKK2mut PB1 HTS inactive, MEKK3 PB1 HTS inactive and Efflux pump mplx inactive.
COCCn1c(C)cc(C(=O)CSc2nc(C)cc(C)c2C#N)c1C was read as ABCB1 inh inactive, ABCG2 inh 97.2, MEKK2 WT-MEK5 inactive, MEKK2mut PB1 HTS inactive, MEKK3 PB1 HTS inactive, Efflux pump mplx inactive, ABCB1 single pt inactive, ABCG2 confirm inactive, IgMXP3 fluor 24.2 and CCRF autofluor inactive.
`Cc1ccc(C)c(NC(=O)Cn2nc(-c3ccccc3)nc2-c2ccccc2)c1` gave ABCB1 inh inactive, ABCG2 inh inactive, MEKK2 WT-MEK5 inactive, MEKK2mut PB1 HTS inactive, MEKK3 PB1 HTS inactive and Efflux pump mplx inactive.
Screening Cc1cc(N2CCCCC2)ccc1[N+](=O)[O-] returned ABCB1 inh inactive, ABCG2 inh 83.7, MEKK2 WT-MEK5 inactive, MEKK2mut PB1 HTS inactive, MEKK3 PB1 HTS inactive, Efflux pump mplx inactive, ABCB1 single pt inactive, ABCG2 confirm inactive, IgMXP3 fluor inactive and CCRF autofluor inactive.
Screening O=C(Cn1cnc2ccccc2c1=O)c1ccc(Br)cc1 returned ABCB1 inh inactive, ABCG2 inh inactive, MEKK2 WT-MEK5 inactive, MEKK2mut PB1 HTS inactive, MEKK3 PB1 HTS inactive and Efflux pump mplx inactive.
`CN(C)c1ccc(/C=c2\sc3nc(-c4ccccc4)nn3c2=O)cc1` gave ABCB1 inh 45.9, ABCG2 inh inactive, ABCB1 single pt inactive, ABCG2 confirm inactive, IgMXP3 fluor 79.6 and CCRF autofluor 61.2.

Assay outcomes (PubChem)
